Test system: Fibroblast
Test: Multiplex assay against human fibroblast
Format: toxicity, cell-based
How it was run: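 At seeding, live cells were stained with Hoechst33342, BioTracker Green Microtubule Cytoskeleton Dye, MitoTracker Red and Annexin V Alexa Fluor 680. After compound addition they were imaged on a CQ1 microscope at 37°C and 5% CO2, and CellPathfinder machine-learning gating sorted them into Hoechst high-intensity objects or normal cells, with normal cells further split into healthy, pyknosed or fragmented nuclei and pyknosed cells into mitotic or apoptotic. Tubulin, mitochondrial-mass and membrane-permeability phenotypes are given as per cents of cells with healthy nuclei.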

[1] = 12 h, 1 µM, compound concentration 1 uM, replicate 1
[2] = 12 h, 1 µM, compound concentration 1 uM, replicate 2
[3] = 12 h, 10 µM, compound concentration 10 uM, replicate 1
[4] = 12 h, 10 µM, compound concentration 10 uM, replicate 2
[5] = 24 h, 1 µM, compound concentration 1 uM, replicate 1
[6] = 24 h, 1 µM, compound concentration 1 uM, replicate 2
[7] = 24 h, 10 µM, compound concentration 10 uM, replicate 1
[8] = 24 h, 10 µM, compound concentration 10 uM, replicate 2
[9] = 48 h, 1 µM, compound concentration 1 uM, replicate 1
[10] = 48 h, 1 µM, compound concentration 1 uM, replicate 2
[11] = 48 h, 10 µM, compound concentration 10 uM, replicate 1
[12] = 48 h, 10 µM, compound concentration 10 uM, replicate 2

For CCc1cccc(CC)c1NC(=O)c1nn(C)c2c1CCc1cnc(Nc3ccc(C(=O)NC4CCN(C)CC4)cc3OC(F)(F)F)nc1-2, the “Population Apoptotic (%)” value [1] was 62%, the “Population Fragmented Nuclei (%)” value [1] was 22% and the “Population Healthy Nuclei (%)” value [1] was 38%. The “Population Hoechst High Intensity Objects (%)” value [1] was 7%, the “Population Membrane Permeable-Phenotype (%)” value [1] was 24% and the “Population Mitochondria Different-Phenotype (%)” value [1] was 7%. The “Population Mitotic Cells (%)” value [1] was 37%, the “Population Normal (%)” value [1] was 92% and the “Population Pyknosed Nuclei (%)” value [1] was 39%. The “Population Tubulin-Different-Phenotype (%)” value [1] was 47%, the “Total Cell Count” value [1] was 160 and the “Population Apoptotic (%)” value [2] was 40%. The “Population Fragmented Nuclei (%)” value [2] was 1%, the “Population Healthy Nuclei (%)” value [2] was 83% and the “Population Hoechst High Intensity Objects (%)” value [2] was 13%. The “Population Membrane Permeable-Phenotype (%)” value [2] was 5%, the “Population Mitochondria Different-Phenotype (%)” value [2] was 14% and the “Population Mitotic Cells (%)” value [2] was 60%. For the same molecule, the “Population Normal (%)” value [2] was 86%, the “Population Pyknosed Nuclei (%)” value [2] was 15% and the “Population Tubulin-Different-Phenotype (%)” value [2] was 18%. For the same molecule, the “Total Cell Count” value [2] was 51, the “Population Apoptotic (%)” value [3] was 61% and the “Population Fragmented Nuclei (%)” value [3] was 24%. For the same molecule, the “Population Healthy Nuclei (%)” value [3] was 51%, the “Population Hoechst High Intensity Objects (%)” value [3] was 21% and the “Population Membrane Permeable-Phenotype (%)” value [3] was 8%. For the same molecule, the “Population Mitochondria Different-Phenotype (%)” value [3] was 26%, the “Population Mitotic Cells (%)” value [3] was 38% and the “Population Normal (%)” value [3] was 78%. The “Population Pyknosed Nuclei (%)” value [3] was 23%, the “Population Tubulin-Different-Phenotype (%)” value [3] was 60% and the “Total Cell Count” value [3] was 139. For the same molecule, the “Population Apoptotic (%)” value [4] was 46%, the “Population Fragmented Nuclei (%)” value [4] was 12% and the “Population Healthy Nuclei (%)” value [4] was 70%. For the same molecule, the “Population Hoechst High Intensity Objects (%)” value [4] was 5%, the “Population Membrane Permeable-Phenotype (%)” value [4] was 15% and the “Population Mitochondria Different-Phenotype (%)” value [4] was 98%. For the same molecule, the “Population Mitotic Cells (%)” value [4] was 53%, the “Population Normal (%)” value [4] was 94% and the “Population Pyknosed Nuclei (%)” value [4] was 17%. For the same molecule, the “Population Tubulin-Different-Phenotype (%)” value [4] was 86%, the “Total Cell Count” value [4] was 75 and the “Population Apoptotic (%)” value [5] was 48%. For the same molecule, the “Population Fragmented Nuclei (%)” value [5] was 23%, the “Population Healthy Nuclei (%)” value [5] was 40% and the “Population Hoechst High Intensity Objects (%)” value [5] was 11%. The “Population Membrane Permeable-Phenotype (%)” value [5] was 23%, the “Population Mitochondria Different-Phenotype (%)” value [5] was 5% and the “Population Mitotic Cells (%)” value [5] was 52%. For the same molecule, the “Population Normal (%)” value [5] was 88%, the “Population Pyknosed Nuclei (%)” value [5] was 35% and the “Population Tubulin-Different-Phenotype (%)” value [5] was 53%. For the same molecule, the “Total Cell Count” value [5] was 157, the “Population Apoptotic (%)” value [6] was 37% and the “Population Fragmented Nuclei (%)” value [6] was 7%. The “Population Healthy Nuclei (%)” value [6] was 81%, the “Population Hoechst High Intensity Objects (%)” value [6] was 10% and the “Population Membrane Permeable-Phenotype (%)” value [6] was 5%. For the same molecule, the “Population Mitochondria Different-Phenotype (%)” value [6] was 12%, the “Population Mitotic Cells (%)” value [6] was 62% and the “Population Normal (%)” value [6] was 89%. The “Population Pyknosed Nuclei (%)” value [6] was 11%, the “Population Tubulin-Different-Phenotype (%)” value [6] was 19% and the “Total Cell Count” value [6] was 53. For the same molecule, the “Population Apoptotic (%)” value [7] was 62%, the “Population Fragmented Nuclei (%)” value [7] was 25% and the “Population Healthy Nuclei (%)” value [7] was 49%. The “Population Hoechst High Intensity Objects (%)” value [7] was 30%, the “Population Membrane Permeable-Phenotype (%)” value [7] was 16% and the “Population Mitochondria Different-Phenotype (%)” value [7] was 40%. The “Population Mitotic Cells (%)” value [7] was 37%, the “Population Normal (%)” value [7] was 69% and the “Population Pyknosed Nuclei (%)” value [7] was 25%. The “Population Tubulin-Different-Phenotype (%)” value [7] was 50%, the “Total Cell Count” value [7] was 161 and the “Population Apoptotic (%)” value [8] was 50%. The “Population Fragmented Nuclei (%)” value [8] was 15%, the “Population Healthy Nuclei (%)” value [8] was 63% and the “Population Hoechst High Intensity Objects (%)” value [8] was 2%. The “Population Membrane Permeable-Phenotype (%)” value [8] was 26%, the “Population Mitochondria Different-Phenotype (%)” value [8] was 91% and the “Population Mitotic Cells (%)” value [8] was 50%. The “Population Normal (%)” value [8] was 97%, the “Population Pyknosed Nuclei (%)” value [8] was 20% and the “Population Tubulin-Different-Phenotype (%)” value [8] was 73%. For the same molecule, the “Total Cell Count” value [8] was 77, the “Population Apoptotic (%)” value [9] was 67% and the “Population Fragmented Nuclei (%)” value [9] was 31%. For the same molecule, the “Population Healthy Nuclei (%)” value [9] was 45%, the “Population Hoechst High Intensity Objects (%)” value [9] was 15% and the “Population Membrane Permeable-Phenotype (%)” value [9] was 16%. The “Population Mitochondria Different-Phenotype (%)” value [9] was 7%, the “Population Mitotic Cells (%)” value [9] was 32% and the “Population Normal (%)” value [9] was 84%. The “Population Pyknosed Nuclei (%)” value [9] was 23%, the “Population Tubulin-Different-Phenotype (%)” value [9] was 40% and the “Total Cell Count” value [9] was 141. The “Population Apoptotic (%)” value [10] was 20%, the “Population Fragmented Nuclei (%)” value [10] was 38% and the “Population Healthy Nuclei (%)” value [10] was 55%. The “Population Hoechst High Intensity Objects (%)” value [10] was 11%, the “Population Membrane Permeable-Phenotype (%)” value [10] was 10% and the “Population Mitochondria Different-Phenotype (%)” value [10] was 4%. For the same molecule, the “Population Mitotic Cells (%)” value [10] was 80%, the “Population Normal (%)” value [10] was 88% and the “Population Pyknosed Nuclei (%)” value [10] was 5%. For the same molecule, the “Population Tubulin-Different-Phenotype (%)” value [10] was 42%, the “Total Cell Count” value [10] was 102 and the “Population Apoptotic (%)” value [11] was 70%. For the same molecule, the “Population Fragmented Nuclei (%)” value [11] was 31%, the “Population Healthy Nuclei (%)” value [11] was 50% and the “Population Hoechst High Intensity Objects (%)” value [11] was 38%. The “Population Membrane Permeable-Phenotype (%)” value [11] was 16%, the “Population Mitochondria Different-Phenotype (%)” value [11] was 15% and the “Population Mitotic Cells (%)” value [11] was 30%. The “Population Normal (%)” value [11] was 61%, the “Population Pyknosed Nuclei (%)” value [11] was 18% and the “Population Tubulin-Different-Phenotype (%)” value [11] was 47%. The “Total Cell Count” value [11] was 172, the “Population Apoptotic (%)” value [12] was 25% and the “Population Fragmented Nuclei (%)” value [12] was 29%. The “Population Healthy Nuclei (%)” value [12] was 67%, the “Population Hoechst High Intensity Objects (%)” value [12] was 15% and the “Population Membrane Permeable-Phenotype (%)” value [12] was 30%. The “Population Mitochondria Different-Phenotype (%)” value [12] was 10%, the “Population Mitotic Cells (%)” value [12] was 75% and the “Population Normal (%)” value [12] was 84%. The “Population Pyknosed Nuclei (%)” value [12] was 2%, the “Population Tubulin-Different-Phenotype (%)” value [12] was 43% and the “Total Cell Count” value [12] was 158.

Reference: ChEMBL document CHEMBL4689842, “EUbOPEN Chemogenomics Library wave 1” (2021)
